Active and inactive are the calls of the source. The calls are words filed in the database; no cut-off is given here.
What was measured:
[1] = Cytotoxicity against albino Swiss mouse peritoneal macrophages assessed as reduction in cell viability incubated for 24 hrs by Presto blue assay; format: tissue-based, Macrophage; conditions: read-out: LC50
How it was run: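 Primary peritoneal macrophages from Albino Swiss mice were seeded at 2.5 × 10^4 cells per well in RPMI-1640 (pH 7.2, 10% FBS, 2 mM glutamine) and grown 24 h at 37 °C. They were then treated 24 h at 37 °C with compound from DMSO stock (final DMSO ≤0.4%).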

[2] = Selectivity index, ratio of LC50 for cytotoxicity against albino Swiss mouse peritoneal macrophages to IC50 for Antitrypanosomal activity against Trypanosoma cruzi Y strain bloodstream trypomastigotes assessed as lysis of parasite in presence of 5 % mouse blood; format: toxicity
How it was run: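 Y-strain bloodstream trypomastigotes came from infected albino mice at peak parasitaemia and were purified by differential centrifugation. They were resuspended at 10^7/mL in RPMI with 10% mouse blood and mixed 1:1 with compound at twice the final concentration (DMSO ≤0.4%). Incubation was 24 h at 4 °C (5% blood per footnote).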

HCT-116 = test: Cytotoxicity against human HCT-116 cells assessed as reduction in cell viability after 72 hrs by MTT assay; format: functional, cell-based; conditions: HCT-116, 72 h
How it was run: (§1)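 Cells were grown in medium with 10% FBS, 2 mM L-glutamine, penicillin and streptomycin at 37 °C, 5% CO2. Seeding per well was 0.1 × 10^6 for leukaemia, PC3, L929 and NCI-H460, and 0.7 × 10^5 for HCT-116. Compounds in DMSO (0.1% final) were applied for 72 h. MTT (0.5 mg/mL) was added for 3 h, formazan dissolved in DMSO, and absorbance read at 550 nm. IC50 by nonlinear regression; three independent experiments in triplicate.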

HL-60 = test: Cytotoxicity against human HL-60 cells assessed as reduction in cell viability after 72 hrs by MTT assay; format: functional, cell-based; conditions: HL-60, 72 h
How it was run: as §1, with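 “CO2.” for “CO2. Seeding per well was 0.1 × 10^6 for leukaemia, PC3, L929 and NCI-H460, and 0.7 × 10^5 for HCT-116.”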

Trypanosoma cruzi [3] = test: Antitrypanosomal activity against Trypanosoma cruzi Y strain bloodstream trypomastigotes assessed as lysis of parasite in presence of 5 % mouse blood incubated for 24 hrs by Neubauer chamber method; format: functional, organism-based
How it was run: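 Y strain bloodstream trypomastigotes came from infected albino mice at peak parasitaemia, purified by differential centrifugation, in RPMI at 10^7 cells/mL with 10% mouse blood. They were mixed 1:1 with compound at twice the final concentration (5% blood final), 24 h at 4 °C, with DMSO ≤0.4% final. Neubauer chamber counting; IC50 is 50% lysis; at least three independent experiments.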

[4] = Selectivity index, ratio of IC50 for mouse L929 cells to IC50 for human Lucena1 cells after 72 hrs by MTT assay
How it was run: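 Selectivity index is the ratio of IC50 in murine L929 fibroblasts to IC50 in Lucena 1 cells, each measured by 72 h MTT assay (absorbance 550 nm). IC50 values came from nonlinear regression of three independent experiments in triplicate.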

[5] = Selectivity index, ratio of LC50 for cytotoxicity against albino Swiss mouse peritoneal macrophages to IC50 for Antitrypanosomal activity against Trypanosoma cruzi Y strain bloodstream trypomastigotes assessed as lysis of parasite in absence of mouse blood; format: toxicity
How it was run: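 Y-strain bloodstream trypomastigotes came from infected albino mice at peak parasitaemia and were purified by differential centrifugation into RPMI. They were exposed 24 h at 37 °C without blood to compound (DMSO ≤0.4%).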

[6] = Selectivity index, ratio of IC50 for mouse L929 cells to IC50 for human HL-60cells after 72 hrs by MTT assay; format: toxicity; conditions: L929 cells versus HL-60 cells, read-out: Ratio IC50
How it was run: (§2)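 Both cell types were kept in medium with 10% FBS, 2 mM L-glutamine and penicillin/streptomycin at 37 °C, 5% CO2. Seeding was 0.7 × 10^5 cells per well for HCT-116, 0.1 × 10^6 for the other lines. Cells got compound in DMSO (0.1% final) for 72 h, then 0.5 mg/mL MTT for 3 h, with formazan read at 550 nm. IC50 came from nonlinear regression over three independent experiments in triplicate. SI is the L929 IC50 divided by the cancer-line IC50.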

NCI-H460 = test: Cytotoxicity against human NCI-H460 cells assessed as reduction in cell viability after 72 hrs by MTT assay; format: functional, cell-based; conditions: NCI-H460, 72 h
How it was run: as §1, with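 “CO2.” for “CO2. Seeding per well was 0.1 × 10^6 for leukaemia, PC3, L929 and NCI-H460, and 0.7 × 10^5 for HCT-116.”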

K562 [7] = test: Cytotoxicity against human K562 cells assessed as reduction in cell viability after 72 hrs by MTT assay; format: functional, cell-based; conditions: K562, 72 h; how it was run: as §1
[8] = Selectivity index, ratio of IC50 for mouse L929 cells to IC50 for human NCI-H460 cells after 72 hrs by MTT assay; format: toxicity; conditions: L929 cells versus NCI-H460 cells, read-out: Ratio IC50; how it was run: as §2
[9] = Selectivity index, ratio of IC50 for mouse L929 cells to IC50 for human PC3 cells after 72 hrs by MTT assay; format: toxicity; conditions: L929 cells versus PC3 cells, read-out: Ratio IC50; how it was run: as §2
[10] = Cytotoxicity against human Lucena1 cells assessed as reduction in cell viability after 72 hrs by MTT assay; format: functional, cell-based; conditions: Lucena 1, 72 h; how it was run: as §1
[11] = Selectivity index, ratio of IC50 for mouse L929 cells to IC50 for human HCT116 cells after 72 hrs by MTT assay; format: toxicity; conditions: L929 cells versus HCT116 cells, read-out: Ratio IC50; how it was run: as §2
PC-3 = test: Cytotoxicity against human PC-3 cells assessed as reduction in cell viability after 72 hrs by MTT assay; format: functional, cell-based; conditions: PC-3, 72 h; how it was run: as §1
[12] = Selectivity index, ratio of IC50 for mouse L929 cells to IC50 for human K-562 cells after 72 hrs by MTT assay; format: toxicity; conditions: L929 cells versus K-562 cells, read-out: Ratio IC50; how it was run: as §2
Trypanosoma cruzi [13] = test: Antitrypanosomal activity against Trypanosoma cruzi Y strain bloodstream trypomastigotes assessed as lysis of parasite in absence of mouse blood incubated for 24 hrs by Neubauer chamber method; format: functional, organism-based
How it was run: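 T. cruzi Y strain bloodstream trypomastigotes came from infected albino mice at peak parasitaemia and were purified by differential centrifugation. They were exposed to compounds for 24 h at 37 °C without blood. Parasites were counted in a Neubauer chamber, and IC50 is the concentration lysing 50% of parasites. Values are mean ± SD of at least three independent experiments.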

L929 = test: Cytotoxicity against mouse L929 cells assessed as reduction in cell viability after 72 hrs by MTT assay; format: cell-based; conditions: L929, 72 h; how it was run: as §1
K562 [14] = test: Induction of reactive oxygen species generation in human K562 cells at 40 uM measured after 3 hr by H2DCFDA probe-based flow cytometry; format: functional, cell-based
How it was run: (§3)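 K-562 cells were pre-loaded with 10 μM CM-H2DCFDA for 1 h in the dark at 37 °C/5% CO2, washed with PBS, then incubated with compound in fresh medium for 1 or 3 h. Cells were resuspended in PBS with 1 μg/mL propidium iodide and analysed by flow cytometry on ice. DCF fluorescence (ex 490/em 525 nm) was read in PI-negative cells, 10 000 events per sample. Menadione 20 μM and H2O2 150 μM were positive controls. Mean ± SEM of three independent experiments.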

K562 [15] = test: Induction of reactive oxygen species generation in human K562 cells at 40 uM measured after 1 hr by H2DCFDA probe-based flow cytometry; format: functional, cell-based; how it was run: as §3

| SMILES | CC50 at 24 h [1] [µM] | selectivity ratio [2] | IC50 (HCT-116) [µM] | IC50 (HL-60) [µM] | IC50 (Trypanosoma cruzi [3]) [µM] | Ratio IC50 [4] | selectivity ratio [5] | selectivity ratio at 72 h [6] | IC50 (NCI-H460) [µM] | IC50 (K562 [7]) [µM] | selectivity ratio at 72 h [8] | selectivity ratio at 72 h [9] | IC50 [10] [µM] | selectivity ratio at 72 h [11] | IC50 (PC-3) [µM] | selectivity ratio at 72 h [12] | IC50 (Trypanosoma cruzi [13]) [µM] | IC50 (L929) [µM] | Activity (K562 [14]) | Activity (K562 [15]) |
| --- | --- | --- | --- | --- | --- | --- | --- | --- | --- | --- | --- | --- | --- | --- | --- | --- | --- | --- | --- | --- |
| Cc1ccc(SC2=CC(=O)C(=O)c3ccccc32)cc1 | 81.4 | 0.92 | > 20 | 4.14 | 88.7 | 2.1 | 23.9 | 6.6 | > 20 | 14.9 | 0.8 | 0.8 | 12.8 | 1.3 | > 20 | 1.8 | 3.4 | > 20 |  |  |
| Cc1cccc(SC2=CC(=O)C(=O)c3ccccc32)c1 | 67.3 | 1.03 | 19.6 | 5.42 | 65.6 | 2.8 | 14.6 | 6.6 | > 20 | 16.2 | 1 | 1 | 12.7 | 1.8 | > 20 | 2.2 | 4.6 | > 20 |  |  |
| C#CCOC1=C/C(=N\c2ccc(Cl)cc2)c2ccccc2C1=O |  |  | 18.9 | 11 |  | 1.9 |  | 2.8 | 16.2 | 12.8 | 1.9 | 2.1 | 16.4 | 1.6 | 14.6 | 2.4 |  | > 20 | Active |  |
| Cc1ccc(S(=O)(=O)n2cc(COC3=C/C(=N\c4ccc(Br)cc4)c4ccccc4C3=O)nn2)cc1 | > 100 |  | 9.25 | 4.22 | > 500 | 5.3 |  | 4.2 | 9.41 | 5.4 | 1.9 | 5.2 | 3.32 | 1.9 | 3.41 | 3.3 |  | > 17.8 | Active |  |
| O=C(Cn1ccnc1[N+](=O)[O-])NCc1ccccc1 [BENZNIDAZOLE] | > 4000 | > 38.6 |  |  |  |  | > 413 |  |  |  |  |  |  |  |  |  | 9.7 |  |  |  |
| Cc1ccc(S(=O)(=O)n2cc(COC3=C/C(=N\c4ccc(F)cc4)c4ccccc4C3=O)nn2)cc1 | 26.9 | > 18.6 | 5.75 | 7.52 | > 500 | 3 |  | 2.6 | 7.36 | 7.7 | 2.7 | 9.8 | 6.58 | 3.5 | 2.03 | 2.6 |  | > 20 |  |  |
| COc1ccc(SC2=CC(=O)C(=O)c3ccccc32)cc1 | 41.5 | 0.37 | > 20 | 9.38 | 112 | 1 | 10.6 | 3.6 | > 20 | 13.3 | 1 | 1 | > 20 | 1 | > 20 | 2.5 | 3.9 | > 20 |  |  |
| O=C1C=C(Sc2ccccc2)c2ccccc2C1=O | 36.9 | 1.52 | 12.8 | 6.08 | 24.3 | 1.8 | 28.4 | 4.6 | > 20 | 15.7 | 0.7 | 0.7 | 15.6 | 2.2 | > 20 | 1.8 | 1.3 | > 20 | Active | Active |

Reference: ChEMBL document CHEMBL4673180, “Synthesis of quinone imine and sulphur-containing compounds with antitumor and trypanocidal activities: redox and biological implications” (RSC Med Chem, 2020)
